Data as given in ChEMBL document CHEMBL3407388, “Synthesis, anticancer activity and molecular docking studies on a series of heterocyclic trans-cyanocombretastatin analogues as antitubulin agents” (2015).

What was measured:
[1] = test system: MV4-11; assay: Anti-leukemic activity against human MV4-11 cells assessed as cell dead after 24 to 48 hrs by annexin V-FITC/7-AAD staining-based flow cytometric analysis; format: functional; conditions: for CC50: read-out: LD50 (the source's name)
Summary of the method: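 MV4-11 cells grown in IMDM with 10% FBS, penicillin and streptomycin, seeded at 5 × 10^5/ml and treated. At 24 and 48 h they were stained with annexin V-FITC plus 1 μg/ml 7-AAD. Percent dead cells (annexin V+) was read by flow cytometry and expressed relative to the DMSO vehicle control.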

[2] = test system: Leukemia cell; assay: Cytotoxicity against human primary blast crisis phase of chronic myeloid leukemia cells assessed as apoptotic/dead cells at 25 to 200 nM by CD45-APC-H7/ annexin V-FITC/7-AAD staining-based flow cytometric analysis; format: functional; conditions: TDE = time-dependent effect
Summary of the method: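 Cryopreserved primary blast-crisis CML samples, obtained with informed consent and IRB approval, were thawed, cultured and treated with the indicated doses. At 48 h they were stained with CD45-APC-H7, then annexin V-FITC and 7-AAD. Percent annexin V+ blasts by flow cytometry, normalized to the DMSO control.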

[3] = test system: KCL-22; assay: (§1) Cytotoxicity against human KCL22 cells assessed as apoptotic/dead cells after 24 to 48 hrs by annexin V-FITC/7-AAD staining-based flow cytometric analysis; format: functional
[4] = as §1; format: functional; conditions: KCL-22, read-out: LD50 (the source's name)
[5] = species: Homo sapiens; assay: (§2) Cytotoxicity against human MLL-ENL cells assessed as apoptotic/dead cells after 24 to 48 hrs by annexin V-FITC/7-AAD staining-based flow cytometric analysis; format: functional
[6] = as §2; format: functional; conditions: read-out: LD50 (the source's name)
[7] = test system: K562; assay: Cytotoxicity against human K562 cells assessed as apoptotic/dead cells after 24 to 48 hrs by annexin V-FITC/7-AAD staining-based flow cytometric analysis; format: functional
[8] = test system: MOLM-13; assay: Cytotoxicity against human MOLM13 cells assessed as apoptotic/dead cells after 24 to 48 hrs by annexin V-FITC/7-AAD staining-based flow cytometric analysis; format: functional
[9] = (§3) Cytotoxicity against human TF1 cells assessed as apoptotic/dead cells after 24 to 48 hrs by annexin V-FITC/7-AAD staining-based flow cytometric analysis; format: functional; conditions: TF-1, read-out: LD50 (the source's name)
[10] = test system: TF-1; assay: as §3; format: functional
[11] = test system: Kasumi-4; assay: (§4) Cytotoxicity against human Kasumi-4 cells assessed as apoptotic/dead cells after 24 to 48 hrs by annexin V-FITC/7-AAD staining-based flow cytometric analysis; format: functional
[12] = as §4; format: functional; conditions: read-out: LD50 (the source's name)
[13] = target: Tubulin (Homo sapiens) (UniProt P68371+Q9H4B7+P0DPH7+P68366+Q13509+Q71U36+P04350+Q3ZCM7+P07437+P68363+Q9BQE3+Q6PEY2+Q13885+Q9BVA1+Q9BUF5); assay: Inhibition of tubulin polymerization in human MV4-11 cells at 50 nM after 2 hrs by immunoblot analysis relative to control; format: cell-based
Summary of the method: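 MV4-11 AML cells were exposed for 2 h to 25, 50 or 100 nM compound. Free tubulin (supernatant) and polymerized tubulin (pellet) were separated and detected by anti-tubulin immunoblot.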

[14] = Cytotoxicity against human primary blast crisis phase of chronic myeloid leukemia cells assessed as apoptotic/dead cells at 25 nM measured at 96 hrs by CD45-APC-H7/ annexin V-FITC/7-AAD staining-based flow cytometric analysis relative to control; format: functional, Leukemia cell
Summary of the method: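 Thawed cryopreserved primary blast-crisis CML cells were treated and read at 24, 48 and 96 h time-points. Staining used CD45-APC-H7, annexin V-FITC and 7-AAD. Apoptotic/dead cells were scored by flow cytometry as percent annexin V+ blasts, normalized to the DMSO control.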

[15] = test system: TUR; assay: Cytotoxicity against human TUR cells assessed as apoptotic/dead cells after 24 to 48 hrs by annexin V-FITC/7-AAD staining-based flow cytometric analysis; format: functional
[16] = test system: THP-1; assay: Cytotoxicity against human THP1 cells assessed as apoptotic/dead cells after 24 to 48 hrs by annexin V-FITC/7-AAD staining-based flow cytometric analysis; format: functional
[17] = test system: HL-60; assay: (§5) Cytotoxicity against human HL60 cells assessed as apoptotic/dead cells after 24 to 48 hrs by annexin V-FITC/7-AAD staining-based flow cytometric analysis; format: functional
[18] = as §5; format: functional; conditions: HL-60, read-out: LD50 (the source's name)
[19] = test system: Kasumi 1; assay: Cytotoxicity against human Kasumi-1 cells assessed as apoptotic/dead cells after 24 to 48 hrs by annexin V-FITC/7-AAD staining-based flow cytometric analysis; format: functional
[20] = test system: KG-1; assay: (§6) Cytotoxicity against human KG1 cells assessed as apoptotic/dead cells after 24 to 48 hrs by annexin V-FITC/7-AAD staining-based flow cytometric analysis; format: functional
[21] = as §6; format: functional; conditions: KG-1, read-out: LD50 (the source's name)
[22] = read-out: LD50 (the source's name)

COc1ccc(/C(C#N)=C/c2cc3ccccc3s2)cc1OC
CC50 [1]: 6.06 µM

COc1ccc(/C(C#N)=C/c2nc3ccccc3s2)cc1OC
CC50 [1]: 1.22 µM

COc1cc(/C(C#N)=C/c2csc3ccccc23)cc(OC)c1OC
Activity [1]: Dose-dependent effect
CC50 [1]: 0.18 µM

COc1cc(/C(C#N)=C/c2cc3ccccc3s2)cc(OC)c1OC
Activity [2]: tde
Activity [3]: Dose-dependent effect
CC50 [4]: 0.114 µM
Activity [5]: Dose-dependent effect
CC50 [6]: 0.271 µM
Activity [7]: Dose-dependent effect
CC50 [7, 22]: 0.0995 µM
Activity [8]: Dose-dependent effect
CC50 [8, 22]: 0.083 µM
CC50 [9]: 0.0795 µM
Activity [10]: Dose-dependent effect
Activity [11]: Dose-dependent effect
CC50 [12]: 0.156 µM
inhibition [13]: > 50%
Activity [14]: >50%
CC50 [1]: 0.018 µM
Activity [15]: Dose-dependent effect
CC50 [15, 22]: 0.093 µM
Activity [16]: Dose-dependent effect
CC50 [16, 22]: 0.227 µM
Activity [17]: Dose-dependent effect
CC50 [18]: 0.12 µM
Activity [19]: Dose-dependent effect
CC50 [19, 22]: 0.151 µM
Activity [20]: Dose-dependent effect
CC50 [21]: 0.113 µM

COc1cc(OC)cc(/C(C#N)=C/c2cc3ccccc3o2)c1
CC50 [1]: 1.17 µM
